Source: PubChem
Hits are enriched below; roughly 3.1% of the tested compounds scored in any of these assays.
KCNQ1 block – human KCNQ1 channel inhibition | CHO-K1 KCNQ1, FluxOR thallium flux fluorescence; active compounds read high | B-score at 10 µM | AID 2642 | 1.3% of 310,000 active;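 active = compounds whose thallium flux B-score, printed positive for inhibition, exceeds three library SD while starting fluorescence stays within three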;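 note: channel opened by potassium depolarization with thallium stimulus after 20 min compound exposure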
Target sequence (P51787 whole entry, looked up): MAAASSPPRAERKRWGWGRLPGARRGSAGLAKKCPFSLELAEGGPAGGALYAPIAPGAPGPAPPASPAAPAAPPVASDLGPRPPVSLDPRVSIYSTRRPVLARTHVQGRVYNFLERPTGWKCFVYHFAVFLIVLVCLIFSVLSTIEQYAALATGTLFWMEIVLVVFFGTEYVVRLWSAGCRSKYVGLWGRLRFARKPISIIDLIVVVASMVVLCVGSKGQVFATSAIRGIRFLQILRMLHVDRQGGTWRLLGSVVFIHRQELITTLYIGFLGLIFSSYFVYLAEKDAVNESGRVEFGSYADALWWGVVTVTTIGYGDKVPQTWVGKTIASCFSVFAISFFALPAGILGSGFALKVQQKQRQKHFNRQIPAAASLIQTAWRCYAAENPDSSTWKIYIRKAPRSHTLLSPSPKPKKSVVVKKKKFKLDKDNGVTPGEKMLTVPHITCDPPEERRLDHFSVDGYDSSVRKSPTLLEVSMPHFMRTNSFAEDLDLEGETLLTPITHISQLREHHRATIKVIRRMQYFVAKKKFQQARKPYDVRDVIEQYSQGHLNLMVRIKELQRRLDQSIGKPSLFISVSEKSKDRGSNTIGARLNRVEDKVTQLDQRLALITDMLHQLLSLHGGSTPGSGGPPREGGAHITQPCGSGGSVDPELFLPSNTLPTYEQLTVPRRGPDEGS
hERG rescue – hERG (human) protection from proarrhythmic block | 0.51% of 310,000 active | AID 1511 | activation (rescue from dofetilide block), less the hit threshold, % at 10 µM | Q12809 | CHO-hERG, FluxOR thallium flux, dofetilide IC70 present;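 active = activation above the mean of controls blocked by dofetilide plus 5 SD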;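 note: thallium influx through hERG after potassium depolarization seen as dye fluorescence rise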
KCNK9 inh – human KCNK9 channel inhibition; B-score at 10 µM; HEK293 KCNK9, FluxOR thallium flux fluorescence; active compounds read low; 1.2% of 310,000 active;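 active = ratio B-score over 3 SD below the library mean, with starting fluorescence within 5 SD of its mean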;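 note: negative B-score means less thallium flux so channel inhibition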
KCNK3 block – human KCNK3 channel inhibition, primary screen; O14649; CHO-KCNK3 thallium flux, FluxOR fluorescence; active compounds read low; B-score at 10 µM; 0.84% of 340,000 active; AID 602410;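 active = B-score under library mean minus 4 SD, starting fluorescence ratio at most library mean plus 5 SD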;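 note: more negative B-score means stronger inhibition of thallium flux through KCNK3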
KCNQ1 act – potentiators or activators of human KCNQ1 potassium channel | CHO-K1 KCNQ1, thallium flux FluxOR fluorescence; active compounds read high | B-score at 10 µM | 0.35% of 310,000 active;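 active = fluorescence ratio B-score, a plate-corrected score, at least three library SD, with initial intensity B-score within 5 SD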
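assay system = KCNQ1-transfected CHO-K1 cells | medium = assay buffer with matched DMSO | probe or stimulus = depolarizing K+/Tl+ stimulus, K2SO4 and Tl2SO4 each 12.5 mM in 5x stock | dosing = single dose | incubation = dye 90 min, compound 20 min, room temperature | detection = kinetic FluxOR fluorescence, 10 s baseline plus 110 s post-stimulus | evaluation = ratio B score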
KCNK9 block conf – human KCNK9 inhibitor confirmation | shares compounds with KCNK9 inh | HEK293 KCNK9 cells, FluxOR thallium flux fluorescence | inhibition, % at 10 µM | 43% of 4,900 active | AID 492992;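 active = thallium signal inhibited by more than 5 SD of the compound-free buffer control wells, on both duplicate plates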
Kir21 sel – tests whether KCNK9 modulators also affect mouse Kir2.1 | 4% of 4,900 active | AID 492993 | inhibition, % at 10 µM | Kir2.1 cells, FluxOR thallium flux fluorescence | shares compounds with KCNK9 inh;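 active = thallium signal drop more than 5 SD beyond the mean of the no-compound control wells, seen in both duplicate plates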;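 note: signal is fluorescence rise after thallium addition divided by baseline fluorescence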
HEK293 Tl ctr – second counter-screen for KCNK9 modulators: effect in non-induced cells; shares compounds with KCNK9 inh; non-induced KCNK9-HEK293, FluxOR thallium flux; inhibition, % at 10 µM; 40% of 4,900 active; AID 492997;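 active = thallium signal drop beyond 5 SD of the untreated control mean, on both duplicate plates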
KCNK3 confirm – human KCNK3 channel inhibition, confirmation assay; CHO-KCNK3 thallium flux, FluxOR fluorescence; 0% buffer, 100% carvedilol maximal block; shares compounds with KCNK3 block; ratio percent of control, % at 10 µM; 99% of 2,400 active;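 active = ratio percent of control, averaged over triplicates, above buffer control mean plus 5 SD, cut at about 64% in these data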;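 note: ratio is the fluorescence rise from min to max over baseline after thallium stimulus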
KCNK3 noninduced – KCNK3 inhibitor counter-screen hit in non-induced cells | shares compounds with KCNK3 block | non-induced KCNK3 parental cells, FluxOR thallium flux; active compounds read low | thallium flux ratio (lower = more inhibition) at 10 µM | 40% of 2,400 active | AID 651747;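 active = thallium flux ratio, averaged over three wells, more than 5 SD below the buffer control mean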;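 note: host cells are CHO cells without KCNK3 induction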
A number is an active result; n = inactive; x = not tested or not shown.

SMILES | KCNQ1 block | hERG rescue | KCNK9 inh | KCNK3 block | KCNQ1 act | KCNK9 block conf | Kir21 sel | HEK293 Tl ctr | KCNK3 confirm | KCNK3 noninduced
COc1ccc(CC2(C)OC(c3ccccc3)=NN2C(C)=O)cc1 (centres undefined) | n | n | n | n | n | n | n | n | x | x
CC(=O)Nc1ccc(Oc2cc(C#N)c(C#N)cc2N2CCOCC2)cc1 | n | n | n | n | n | x | x | x | x | x
CN1C=CC2=C(C#N)C(N)C(C#N)(C#N)[C@H](c3ccccc3)[C@H]2C1 (some centres undefined) | n | n | n | n | n | x | x | x | x | x
COc1cccc(OC)c1C(=O)Nc1cccc(-c2nc3ccccc3[nH]2)c1 | n | n | -13 | -9.9 | n | 40% | n | n | 133 | 0.12
O=C(N/N=C/C(Br)=C/c1ccccc1)c1ccccc1F | n | n | -9.17 | -9.42 | n | 28.5% | n | n | 98.3 | n
Cc1ccc(S(=O)(=O)N(C)c2ccc(C(=O)Nc3ccccc3C(=O)N3CCOCC3)cc2)cc1 | n | n | n | n | n | x | x | x | x | x
CCCn1c(N)c(Sc2ccccc2[N+](=O)[O-])c(=O)n(CCC)c1=O | n | n | n | n | n | x | x | x | x | x
Cc1cccc(C)c1NC(=S)Nc1ccc(Cl)c(Cl)c1 | 8 | n | -9.12 | -11.6 | n | 47.5% | n | n | 86.0 | 0.144
CSc1ccc(C(=O)C2CCCN(Cc3cccn3-c3cccnc3)C2)cc1 (centres undefined) | n | n | n | n | n | n | n | n | x | x
NS(=O)(=O)c1ccc(CNC(=O)c2sccc2-c2ccccc2)cc1 | n | n | n | n | n | x | x | x | x | x
Cc1ccc(NC(=O)CN(c2ccc(Cl)cc2)S(=O)(=O)c2cc([N+](=O)[O-])ccc2Cl)c(C)c1 | n | n | -14 | -15 | n | 62% | n | 36% | 115 | n
O=C1NCC(COCc2ccccc2)O1 (centres undefined) | n | n | n | n | n | x | x | x | x | x
Cn1nc(-c2ccccc2)c(C#N)c1Sc1cccc(Cl)c1 | n | n | -11 | -9.1 | n | 55% | n | 52% | 113 | 0.15
COC(=O)c1cc(S(=O)(=O)NCc2ccc3c(c2)OCO3)cn1C | n | n | n | n | n | x | x | x | x | x
Cc1ccc(NC(=O)CN2CCc3cc4c(cc3C2)OCCCO4)cc1 | n | n | n | n | n | x | x | x | x | x
Cc1sc2nc(C3CC3)nc(N3CCN(C(=O)c4ccc(F)cc4)CC3)c2c1C | n | n | -14.3 | -13.4 | n | 29.0% | n | 28.5% | 92.3 | n
CCc1ccccc1NC(=O)CNC(=O)CSC(=S)N1CCCC1 | x | x | x | n | x | x | x | x | x | x
Cc1cc(Nc2ccc(Cl)cc2)n(-c2cccc(Cl)c2)n1 | n | n | -8.2 | -9 | n | 50% | n | 32% | 149 | 0.15
COc1ccccc1OS(=O)(=O)c1ccc(NC(C)=O)cc1 | n | n | n | n | n | x | x | x | x | x
COc1cccc(-c2nn(-c3ccccc3)cc2/C=C\C(=O)c2cccs2)c1 | n | n | -9.5 | -12 | n | 39% | n | 30% | 89 | n
O=[N+]([O-])c1cc(C(F)(F)F)cc([N+](=O)[O-])c1NCCNC(=S)Nc1cccc(F)c1 | n | n | n | n | n | x | x | x | x | x
C[C@H](NC(N)=O)C(=O)Nc1ccc2c(c1)OCO2 | n | n | n | n | n | x | x | x | x | x
Cc1cc(C)cc(NC(=O)c2ccc(Cn3nc(C)c(Cl)c3C)o2)c1 | n | n | -10 | -9.4 | n | n | n | n | 137 | 0.12
CCN(C(=O)c1c(-c2ccccc2Cl)noc1C)C1CCCCC1 | n | n | -9.1 | -12 | n | 50% | n | 33% | 107 | n
COc1ccc2ccc(=O)oc2c1CC=C(C)C | n | n | -15 | -12 | n | 72% | n | 38% | 104 | n
SMILES | KCNQ1 block | hERG rescue | KCNK9 inh | KCNK3 block | KCNQ1 act | KCNK9 block conf | Kir21 sel | HEK293 Tl ctr | KCNK3 confirm | KCNK3 noninduced
CN1\C(=C/C=C/C=C/C=[N+](C)C)C(C)(C)c2ccccc21 | 16 | n | -8.3 | -13 | n | 58% | 76% | 58% | 155 | 0.085
O=C(NCCn1cc(SCc2ccccc2)c2ccccc21)c1c(F)cccc1F | n | n | n | n | n | x | x | x | x | x
CCOC(=O)C1CCN(c2nc(-c3ccc(C)cc3)nc3ccccc23)CC1 | n | n | -8.2 | -9.2 | n | 48% | n | 30% | 108 | n
O=C(c1ccccc1)c1cccc(NC(=O)c2ccc(Br)o2)c1 | n | n | -9.15 | -9.73 | n | n | n | n | 105.7 | n
COc1ccc(OC)c(NC(=O)Cc2coc3ccc(C)cc23)c1 | n | n | n | n | n | x | x | x | x | x
CCOC(=O)c1nnc(-c2ccccc2)nc1NCc1ccc(Cl)cc1 | n | n | -10.2 | -9.69 | n | 38.5% | n | 43.0% | 97.0 | 0.144
O=C(NCCn1cc(SCc2ccc(F)cc2)c2ccccc21)c1c(F)cccc1F | n | n | -13.9 | -9.87 | n | 60.0% | n | 31.0% | 94.3 | n
COc1ccccc1CNS(=O)(=O)N(C)C | n | n | n | n | n | x | x | x | x | x
CN1CCN(S(=O)(=O)c2cccc(C(=O)Nc3nc(-c4ccccc4)cs3)c2)CC1 | n | n | n | n | n | x | x | x | x | x
COc1ccccc1NC(=S)NC(=O)CCCOc1ccc(Cl)cc1Cl | n | n | -23.2 | -10.1 | n | 58.0% | n | 30.5% | 116.7 | n
CSC(=NC#N)N1CCN(C(c2ccccc2)c2ccccc2)CC1 | n | n | -9.8 | n | n | 39% | n | 35% | 123 | n
CC(C1CC1)N(Cc1ccccc1)C(=S)Nc1cccc(C(F)(F)F)c1 (centres undefined) | n | n | -13 | -9.2 | n | 56% | n | 39% | 125 | n
Fc1ccc(N=c2ssnc2Cl)c(F)c1 | n | n | n | n | n | n | n | n | x | x
CCOc1ccccc1C(=O)Nc1cc2c(cc1N1CCCC1)n(CC)c(=O)n2CC | n | n | -13.9 | -8.78 | n | 51.0% | n | 22.5% | 101.0 | n
CN(CC(=O)Nc1cccc(C(F)(F)F)c1)Cc1ccccc1 | n | n | -15 | -12 | n | 64% | n | 41% | 106 | n
CCc1cccc(CC)c1NC(=O)c1cccc(NC(=O)c2ccccc2)c1 | n | n | -8.6 | n | n | 64% | n | n | 81 | n
CCc1ccc(NC(=O)c2sccc2-n2cccc2)cc1 | n | n | -8.6 | -12 | n | 59% | n | 40% | 100 | 0.15
